Assay outcomes from PubChem BioAssay.
MEKK2 mut-MEK5: signal of MEK5 binding to mutant human MEKK2 PB1 domain. 0.35% of 290,000 active. AID 1530. bead flow cytometry, Alexa488-MEK5 binding to MEKK2 mutant. percent response, % at 10 µM; in the data active = percent response above about 24%, passing the limit was not always enough
MEKK3 PB1 HTS: MEKK3-MEK5 PB1 interaction, increase or decrease; bead-based flow cytometry, Alexa488-MEK5 binding to MEKK3; actives lie on both sides; 0 = blocked by unlabeled MEK5, 100 = vehicle; binding response (% of control), % at 10 µM; 1.4% of 290,000 active;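 active = binding response more than 3 SD above or below the average of its plate-row segment, actives on both sides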;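 also: Alexa488 bead fluorescence after subtracting the streptavidin-only scavenger bead signal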
WT yeast gro inh: growth inhibition of WT yeast, mitochondrial fusion screen | inhibition, % at 10 µM | mitochondrial fusion phenotypic screen, WT strain | 2.1% of 190,000 active; in the data active = inhibition above about 58%; tested in S. cerevisiae
ABCB1 inh: inhibitors of human ABCB1 transporter, ABCG2 counter-screen. AID 1326. P08183. inhibition, % at 6.6 µM. 0.067% of 190,000 active. CCRF-Adr cells, JC-1 efflux, flow cytometry; in the data active = inhibition above about 40%;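 also: 0% = vehicle and 100% = reference inhibitor; higher value means more JC-1 retained so stronger ABCB1 efflux block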
MEKK2 WT-MEK5: raises or lowers MEK5 binding to wildtype human MEKK2 PB1 domain | AID 1531 | bead flow cytometry, Alexa488-MEK5 binding to MEKK2 WT; actives lie on both sides | binding response (% of control), % at 10 µM | 1.1% of 290,000 active | Q9Y2U5; in the data active = binding response below about 67% or above about 130%
ABCG2 block: blocks JC-1 efflux by human ABCG2 transporter. Q9UNQ0. 0.1% of 190,000 active. inhibition, % at 6.6 µM. IgMXP3 cells, flow cytometry;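 active = inhibition above 80%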;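 also: 0% = DMSO and 100% = nicardipine control wells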
Target sequence (Q9UNQ0 whole entry, looked up): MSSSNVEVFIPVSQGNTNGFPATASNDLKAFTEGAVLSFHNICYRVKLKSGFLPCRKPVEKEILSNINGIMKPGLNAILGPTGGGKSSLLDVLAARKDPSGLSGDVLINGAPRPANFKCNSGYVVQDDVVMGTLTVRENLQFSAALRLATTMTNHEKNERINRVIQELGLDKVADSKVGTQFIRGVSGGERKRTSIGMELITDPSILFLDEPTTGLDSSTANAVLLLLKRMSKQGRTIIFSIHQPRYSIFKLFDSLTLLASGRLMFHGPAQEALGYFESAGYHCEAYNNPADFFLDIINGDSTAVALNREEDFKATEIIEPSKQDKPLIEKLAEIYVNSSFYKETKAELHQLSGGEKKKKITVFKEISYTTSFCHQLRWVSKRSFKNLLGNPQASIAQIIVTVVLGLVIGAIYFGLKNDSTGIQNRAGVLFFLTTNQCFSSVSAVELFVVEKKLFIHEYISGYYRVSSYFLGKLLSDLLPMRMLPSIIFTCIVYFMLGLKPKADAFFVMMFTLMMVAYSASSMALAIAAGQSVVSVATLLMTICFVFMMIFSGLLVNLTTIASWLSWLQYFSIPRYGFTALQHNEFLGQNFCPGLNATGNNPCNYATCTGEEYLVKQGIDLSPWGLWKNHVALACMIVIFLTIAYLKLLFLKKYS
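Measure – % inhibition of efflux relative to nicardipine and DMSO · Test system – ABCG2 IgMXP3 and barcoded ABCB1 CCRF-Adr cell mix · Control set – nicardipine as high control, DMSO as low control · Compound – one concentration, 6.6 µM final · Signal – flow cytometry of retained JC-1 fluorescence · Timing – 10 min exposure at 25 °C with rotation, no wash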
An asterisk follows results filed as active; · = not tested or not shown; + = active, no number. Rows were chosen to be rich in hits. Some 3.5% of all compounds tested hit in one or more screens of this group.

SMILES	MEKK2 mut-MEK5	MEKK3 PB1 HTS	WT yeast gro inh	ABCB1 inh	MEKK2 WT-MEK5	ABCG2 block
Cc1cccc(NC(=O)c2ccc(N3CCCCC3)c([N+](=O)[O-])c2)n1	·	·	78*	0	·	4
Cc1ccc(N2C(=O)C3C(C2=O)N2CCCN2C3c2ccccc2)cc1C (configuration not stated)	0	101	-7	2	99	11
CCNc1nc(CSc2ccccc2)nc2sc(C)c(C)c12	12	99	67*	1	99	13
CCN(c1nc(N)c(C(=O)N=C(N)N)nc1Cl)C(C)C	6	105	·	·	122	·
O/N=C(\c1ccc(Cl)cc1Cl)c1ncc(C(F)(F)F)cc1Cl	7	107	85*	0	101	0
CCN(CC)c1ccc(/C=C(\C#N)c2ccccn2)cc1	-1	99	68*	-2	96	0
Oc1ccc(/C=C/c2nc(-c3ccccc3O)n(-c3ccccc3)n2)cc1	-4	99	79*	0	96	0
COc1ccccc1CNC(=O)c1ccc2nc3[nH]c4ccccc4c3nc2c1	-6	94	15	0	85	-4
Cc1cc(OCCCCN2C(=O)NC(C)(C)C2=O)ccc1[N+](=O)[O-]	-2	99	15	1	97	12
O=C(O)CC1(CC(=O)Nc2ccc(F)cc2F)CCCCC1	-2	95	·	·	94	·
CCOc1ccccc1NC(=S)NCCc1ccccc1	1	102	74*	1	102	14
O=C(COc1ccccc1)N=C1SC2CS(=O)(=O)CC2N1c1ccc(F)cc1F (configuration not stated)	5	97	·	·	98	·
CCCS(=O)(=O)c1nnnn1-c1cccc(OC)c1	2	90	76*	0	95	1
CCOC(=O)C1=C(C)NC(=S)NC1c1ccc(-c2ccc(Cl)cc2)o1 (configuration not stated)	2	100	66*	0	97	5
CCCCCN1C=CC(=C2C(=O)c3ccccc3C2=O)C=C1	11	104	58*	3	104	6
CC(C)c1nnc(NC(=O)C2CCCN2C(=O)Nc2ccccc2[N+](=O)[O-])s1 (configuration not stated)	-2	107	5	1	105	2
O=C(Nc1ccc(C(O)(C(F)(F)F)C(F)(F)F)cc1)c1ccc(Cl)c([N+](=O)[O-])c1	2	104	74*	1	111	32
CCc1ccc(CNc2ccc3c(c2)ncn3C(C)(C)C)cc1	7	99	·	·	111	·
COc1ccc(-c2cc(=Nc3ccc(C)cc3)c3ccccc3o2)cc1	-3	104	4	1	91	6
COc1cc(CNC(C)(C)CO)cc(Br)c1OCc1ccc(Cl)cc1Cl	1	97	94*	3	135	4
Cc1nn(-c2ccccc2)c(N)c1N=Nc1ccccc1	-4	103	24	1	108	14
Brc1ccc2c(c1)OCCOCCOc1cc(Br)ccc1OCCOCCOCCO2	16	107	80*	7	133	11
CSC1=NSC2=NC(=O)/C(=C/c3coc4ccc(O)cc4c3=O)C(=N)N12	14	125	1	+	88	1
Cc1cccn2cc(CSc3nnc(Nc4ccc(C(C)C)cc4)s3)nc12	-3	102	68*	1	113	3
O=C(CN1CCCc2ccccc21)N/N=C/c1ccc(F)cc1F	-1	109	·	·	100	·
SMILES	MEKK2 mut-MEK5	MEKK3 PB1 HTS	WT yeast gro inh	ABCB1 inh	MEKK2 WT-MEK5	ABCG2 block
Nc1cc(=O)[nH]c(=S)n1-c1ccccc1	4	106	59*	0	108	0
O=C(/C(=C\c1ccccc1)c1nc2ccccc2[nH]1)c1ccc(Cl)cc1	5	93	50	0	5.0*	9
Cc1ccc(-c2cc(C(F)F)n3ncc(C(=O)Nc4c(C)nn(Cc5ccccc5Cl)c4C)c3n2)cc1	-1	101	76*	2	88	5
S=C(NCc1ccccn1)Nc1cccc(Cl)c1	4	102	1	1	102	12
C/C(=N\O)c1ccc2[nH]ccc2c1	1	98	-5	0	102	0
Nc1ccc2oc(-c3ccccc3Cl)cc(=O)c2c1O	3	108	6	1	96	11
CCOc1ccccc1NC(C)C(=O)Nc1cc(C(F)(F)F)ccc1N1CCOCC1 (configuration not stated)	4	98	69*	4	112	37
Cc1c(Cl)cccc1NC(=S)N(Cc1cccs1)C1CCCC1	-6	100	67*	1	97	7
Cc1cc2nccc(-c3ccc(Cl)c([N+](=O)[O-])c3)n2n1	-1	93	3	1	98	6
Cc1ncsc1C(=O)Nc1nc2c(s1)CC(C)CC2 (configuration not stated)	6	100	65*	1	105	4
CCOC(=O)c1c(NC(=O)COC(=O)c2cc(OC)c(OC)cc2[N+](=O)[O-])sc(C)c1CC	-1	115	3	2	102	13
COc1cc(-c2nc3ccc4ccccc4c3c3c2CCC3)cc(OC)c1O	-1	101	98*	2	104	8
CCCc1nc(SCC(=O)N2CCC(Cc3ccccc3)CC2)c2c(=O)n(C)c(=O)n(C)c2n1	4	103	81*	2	102	1
COc1cc(CNCc2ccccn2)ccc1OCc1ccc(Cl)c(Cl)c1	5	97	72*	3	122	16
O=C(Cn1nc(CNc2ccc(Cl)cc2)[n+]2c1CCCCC2)c1ccccc1	39	114	-2	0	130	16
NS(=O)(=O)OCCCc1ccccc1	0	102	·	·	107	·
O=C(Nn1cnnc1)c1ccc(Cl)cc1	-2	100	·	·	100	·
CC(O)CNc1nc2sc3c(c2c(=O)n1CCc1ccccc1)CCCCC3 (configuration not stated)	0	105	75*	2	106	4
CSc1nc(C(C)C)ccc1CNC(=O)CC(C)c1ccccc1 (configuration not stated)	10	110	·	·	104	·
CC1=NN(c2cccc(C(=O)O)c2)C(=O)/C1=C\C=C\c1ccco1	-3	102	10	-1	97	-2
O=c1cc(C(F)(F)F)[nH]c(=S)n1-c1ccccc1	7	104	·	·	107	·
CCN(CC)CCNC(=O)Cn1nc(Cc2ccccc2)c2ccccc2c1=O	8	101	60*	0	105	0
CCc1nnc(NC(=O)c2cccc(C(=O)Nc3nnc(CC)s3)n2)s1	7	97	63*	0	93	1
CCN(CC)CCNC(=O)c1cc(-c2cccnc2)nc2ccc(S(=O)(=O)N3CCC(C)CC3)cc12	6	104	·	·	122	·
